ChEMBL document CHEMBL1165951, “Improved synthesis and in vitro/in vivo activities of natural product-inspired, artificial glutamate analogs” (Bioorg Med Chem, 2010)
Activity calls are given as the source filed them. The calls are words filed in the database; no cut-off is given here.

Tests used:
Rattus norvegicus [1] = species on record: Rattus norvegicus; test: Binding affinity to rat brain kainate receptor at 10 uM by radioligand displacement assay
In short: (§1)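 Radioligand displacement at AMPA, kainate and NMDA ionotropic glutamate receptor sites in rat brain synaptic membranes, with test compound at 1 × 10−5 M.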

[2] = biological target: Glutamate NMDA receptor (Rattus norvegicus) (UniProt P35439+Q00959+Q00960+Q00961+Q62645+Q8VHN2+Q9R1M7); test: Binding affinity to rat brain NMDA receptor at 10 uM by radioligand displacement assay; in short: as §1
Rattus norvegicus [3] = species on record: Rattus norvegicus; test: Binding affinity to rat brain AMPA receptor at 10 uM by radioligand displacement assay; in short: as §1
Mus musculus = test: Effect on neurological behavior in mouse assessed as induction of hyperactivity at 20 ug, icv up to 50 mins; type: functional, organism-based
In short: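 Racemic analog given to mice as a single intracranial (ICV) injection of 20 μg/mouse. Behaviour was then observed, with the type and duration of any change in activity recorded. Animals were kept according to the NRC Guide for the Care and Use of Laboratory Animals.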

Rattus norvegicus [4] = species on record: Rattus norvegicus; test: Binding affinity to glutamate receptor in rat hippocampal neurons assessed as reduction of action potential firing frequency at 10 uM by current- and voltage-clump electrophysiological analysis; type: tissue-based; conditions: Hippocampus
In short: (§2)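 Cultured hippocampal neurons were recorded by current clamp, read as action potential firing frequency, and by voltage clamp, read as charge transfer during spontaneous excitatory synaptic currents. The value is the percent reduction, n = 3.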

Rattus norvegicus [5] = species on record: Rattus norvegicus; test: Binding affinity to glutamate receptor in rat hippocampal neurons assessed as reduction of spontaneous excitatory synaptic current at 10 uM by current- and voltage-clump electrophysiological analysis; type: tissue-based; conditions: Hippocampus; in short: as §2

Compound	Activity (Rattus norvegicus [1])	Activity [2]	Activity (Rattus norvegicus [3])	Activity (Mus musculus)	inhibition (Rattus norvegicus [4]) [%]	inhibition (Rattus norvegicus [5]) [%]
O=C(O)C[C@]12O[C@@H]3CCCO[C@@H]3[C@H]1CN[C@@H]2C(=O)O	inactive	inactive	inactive	Active	–	–
O=C(O)C[C@]12O[C@@H]3[C@@H](O)[C@@H](O)CN[C@@H]3[C@H]1CN[C@@H]2C(=O)O (relative stereo)	–	–	–	inactive	–	–
O=C(O)C[C@]12O[C@@H]3[C@@H](O)[C@@H](O)CCO[C@@H]3[C@H]1CN[C@@H]2C(=O)O	inactive	inactive	inactive	Active	–	–
O=C(O)C[C@]12O[C@@H]3CCCCO[C@@H]3[C@H]1CN[C@@H]2C(=O)O	inactive	inactive	inactive	Active	–	–
O=C(O)C[C@]12O[C@@H]3[C@@H](O)[C@@H](O)CCN[C@@H]3[C@H]1CN[C@@H]2C(=O)O (relative stereo)	–	–	–	inactive	–	–
O=C(O)C[C@]12O[C@@H]3C=CCCO[C@@H]3[C@H]1CN[C@@H]2C(=O)O (relative stereo)	–	–	–	Active	–	–
O=C(O)C[C@]12O[C@@H]3[C@@H](O)[C@@H](O)CO[C@@H]3[C@H]1CN[C@@H]2C(=O)O	inactive	inactive	inactive	inactive	–	–
O=C(O)C[C@]12O[C@@H]3C=CCCN[C@@H]3[C@H]1CN[C@@H]2C(=O)O (relative stereo)	–	–	–	inactive	–	–
O=C(O)C[C@]12O[C@@H]3CCCN[C@@H]3[C@H]1CN[C@@H]2C(=O)O (relative stereo)	–	–	–	inactive	–	–
O=C(O)C[C@]12O[C@@H]3CCCCN[C@@H]3[C@H]1CN[C@@H]2C(=O)O (relative stereo)	–	–	–	inactive	–	–
O=C(O)C[C@]12O[C@@H]3C=CCN[C@@H]3[C@H]1CN[C@@H]2C(=O)O (relative stereo)	–	–	–	inactive	52	31
O=C(O)C[C@]12O[C@@H]3C=CCO[C@@H]3[C@H]1CN[C@@H]2C(=O)O (relative stereo)	–	–	–	inactive	–	–
